# Source: ChEMBL document CHEMBL1149349, “Identification of novel pyrazole acid antagonists for the EP1 receptor” (Bioorg Med Chem Lett, 2006)
# Legend:
# [1] = target: T1, Prostaglandin E2 receptor EP1 subtype (Homo sapiens, UniProt P34995); test: Antagonist activity at EP1 receptor expressed in CHO-K1 cells assessed as inhibition of PGE2-stimulated calcium ion mobilization by FLIPR assay; assay type: functional, cell-based
# T1 sequence (P34995 whole entry): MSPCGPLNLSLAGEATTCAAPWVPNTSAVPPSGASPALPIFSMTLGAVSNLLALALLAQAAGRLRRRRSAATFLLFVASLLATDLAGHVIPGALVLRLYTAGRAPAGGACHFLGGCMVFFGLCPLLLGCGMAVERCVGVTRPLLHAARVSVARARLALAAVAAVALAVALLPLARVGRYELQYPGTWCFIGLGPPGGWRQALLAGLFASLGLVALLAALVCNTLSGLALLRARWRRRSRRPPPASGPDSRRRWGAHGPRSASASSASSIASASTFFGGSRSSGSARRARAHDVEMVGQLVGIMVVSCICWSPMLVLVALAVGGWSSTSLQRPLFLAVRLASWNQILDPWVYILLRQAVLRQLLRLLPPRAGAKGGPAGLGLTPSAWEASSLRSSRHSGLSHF
# Procedure, shortened: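 Stably EP1- or EP3-transfected CHO-K1 whole cells loaded with the calcium-sensitive dye Fluo-3. Inhibition of PGE₂-evoked intracellular Ca²⁺ mobilisation measured, reported as pKi.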
# [2] = target: T1, Prostaglandin E2 receptor EP1 subtype; test: Displacement of [3H]PGE2 from EP1 receptor expressed in CHO-K1 cells; assay type: cell-based
# Procedure, shortened: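 Membranes from cells expressing the receptor, incubated with test compound and [³H]PGE₂ (3 nM final) for 30 min at 30 °C. Bound radioactivity read by liquid scintillation counting. Values are means of at least four experiments.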
# [3] = target: Prostaglandin E2 receptor EP3 subtype (Homo sapiens) (UniProt P43115); test: Inhibition of PGE2-induced intracellular Ca2+ mobilisation (FLIPR) at EP3 receptor expressed in CHO-K1 cells
# [4] = Solubility at pH 7.4; assay type: physicochemical; settings: buffer
# Cytochrome P450 1A2 = target: T2, Cytochrome P450 1A2 (Homo sapiens, UniProt P05177); test: Inhibition of CYP450 1A2; assay type: ADME
# T2 sequence (P05177 whole entry): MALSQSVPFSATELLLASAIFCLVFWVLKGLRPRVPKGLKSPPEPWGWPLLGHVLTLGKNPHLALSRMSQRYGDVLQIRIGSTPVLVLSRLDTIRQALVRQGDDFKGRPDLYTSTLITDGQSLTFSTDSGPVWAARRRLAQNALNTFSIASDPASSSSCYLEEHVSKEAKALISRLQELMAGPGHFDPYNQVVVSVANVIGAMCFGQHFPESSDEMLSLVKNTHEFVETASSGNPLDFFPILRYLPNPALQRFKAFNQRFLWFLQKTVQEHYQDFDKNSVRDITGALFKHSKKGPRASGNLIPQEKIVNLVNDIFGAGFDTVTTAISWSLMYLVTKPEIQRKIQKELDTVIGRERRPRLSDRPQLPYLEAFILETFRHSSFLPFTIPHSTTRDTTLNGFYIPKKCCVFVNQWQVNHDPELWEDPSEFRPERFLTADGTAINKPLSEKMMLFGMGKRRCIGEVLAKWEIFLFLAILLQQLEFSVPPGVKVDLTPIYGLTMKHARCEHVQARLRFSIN
# Procedure, shortened: (§1)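 In vitro CYP450 inhibition run by the Gentest protocol, with IC₅₀ determined for each isoform.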
# Cytochrome P450 2C9 = Cytochrome P450 2C9 (Homo sapiens, UniProt P11712); test: Inhibition of CYP450 2C9; assay type: ADME; procedure, shortened: as §1
# Cytochrome P450 2C19 = Cytochrome P450 2C19 (Homo sapiens, UniProt P33261); test: Inhibition of CYP450 2C19; assay type: ADME; procedure, shortened: as §1
# Cytochrome P450 2D6 = Cytochrome P450 2D6 (Homo sapiens, UniProt P10635); test: Inhibition of CYP450 2D6; assay type: ADME; procedure, shortened: as §1
# Cytochrome P450 3A4 = Cytochrome P450 3A4 (Homo sapiens, UniProt P08684); test: Inhibition of CYP450 3A4; assay type: ADME; procedure, shortened: as §1
# Liver microsomes [5] = test: Intrinsic clearance in rat liver microsome; assay type: ADME
# Liver microsomes [6] = test: Intrinsic clearance in human liver microsome; assay type: ADME
# [7] = Distribution coefficient, log D at pH 7.4; assay type: physicochemical; settings: octanol/water
# [8] = Cmax in rat at 3 mg/kg, po; assay type: ADME, organism-based; design: dose 3 mg/kg, route oral; settings: in vivo
# Procedure, shortened: (§2)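 Oral dosing with drug levels measured in blood. Cmax, Tmax and AUC normalised to dose were derived from the blood concentration–time profile.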
# [9] = Tmax in rat at 3 mg/kg, po; assay type: ADME, organism-based; design: dose 3 mg/kg, route oral; settings: in vivo; procedure, shortened: as §2
# Rattus norvegicus [10] = test: AUC in rat at 3 mg/kg, po; assay type: ADME, organism-based, Plasma; design: dose 3 mg/kg, route oral; settings: in vivo; procedure, shortened: as §2
# Rattus norvegicus [11] = test: AUC/dose in rat at 3 mg/kg, po; assay type: ADME, organism-based, Plasma; design: dose 3 mg/kg, route oral; settings: in vivo; procedure, shortened: as §2
# Rattus norvegicus [12] = organism: Rattus norvegicus; test: Activity against Freund's complete adjuvant-induced inflammatory pain in rat; assay type: functional
# Prostaglandin E2 receptor EP3 subtype (Homo sapiens), sequence (P43115 whole entry, looked up): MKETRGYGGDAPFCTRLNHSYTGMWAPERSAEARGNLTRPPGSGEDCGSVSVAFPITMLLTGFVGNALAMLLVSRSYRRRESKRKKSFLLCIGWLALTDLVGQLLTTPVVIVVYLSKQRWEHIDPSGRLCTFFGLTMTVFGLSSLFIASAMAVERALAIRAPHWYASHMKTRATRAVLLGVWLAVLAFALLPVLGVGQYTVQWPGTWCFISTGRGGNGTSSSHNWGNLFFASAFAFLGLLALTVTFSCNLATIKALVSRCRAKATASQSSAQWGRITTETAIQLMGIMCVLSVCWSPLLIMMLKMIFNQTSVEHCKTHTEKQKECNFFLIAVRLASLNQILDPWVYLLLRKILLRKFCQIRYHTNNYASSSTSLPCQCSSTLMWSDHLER
# Cytochrome P450 3A4, sequence (P08684 whole entry): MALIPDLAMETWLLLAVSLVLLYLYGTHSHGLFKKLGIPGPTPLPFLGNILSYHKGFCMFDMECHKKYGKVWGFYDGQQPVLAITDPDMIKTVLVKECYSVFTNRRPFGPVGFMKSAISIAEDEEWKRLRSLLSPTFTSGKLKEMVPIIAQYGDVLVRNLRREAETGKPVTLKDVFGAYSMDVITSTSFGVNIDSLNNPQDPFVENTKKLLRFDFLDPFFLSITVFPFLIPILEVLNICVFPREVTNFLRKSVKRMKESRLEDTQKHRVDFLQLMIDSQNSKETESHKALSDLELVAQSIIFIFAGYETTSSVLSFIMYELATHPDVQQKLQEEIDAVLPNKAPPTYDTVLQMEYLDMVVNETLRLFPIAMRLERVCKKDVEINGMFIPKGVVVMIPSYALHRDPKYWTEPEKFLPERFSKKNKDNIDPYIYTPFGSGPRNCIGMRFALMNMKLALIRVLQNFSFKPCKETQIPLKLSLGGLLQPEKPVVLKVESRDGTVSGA
# Cytochrome P450 2D6, sequence (P10635 whole entry): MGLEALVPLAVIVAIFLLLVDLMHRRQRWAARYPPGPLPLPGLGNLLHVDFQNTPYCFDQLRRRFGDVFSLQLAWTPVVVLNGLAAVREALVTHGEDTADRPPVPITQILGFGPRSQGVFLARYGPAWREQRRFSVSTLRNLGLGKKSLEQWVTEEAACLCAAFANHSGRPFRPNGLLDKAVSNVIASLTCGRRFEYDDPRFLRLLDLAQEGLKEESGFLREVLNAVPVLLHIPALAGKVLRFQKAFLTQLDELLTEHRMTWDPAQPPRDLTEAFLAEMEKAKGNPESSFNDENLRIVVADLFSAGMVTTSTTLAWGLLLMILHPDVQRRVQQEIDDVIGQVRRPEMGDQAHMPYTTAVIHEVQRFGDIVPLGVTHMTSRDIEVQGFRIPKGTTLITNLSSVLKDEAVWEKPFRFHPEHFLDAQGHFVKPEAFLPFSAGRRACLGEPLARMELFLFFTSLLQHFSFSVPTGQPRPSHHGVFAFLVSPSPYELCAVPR
# Cytochrome P450 2C19, sequence (P33261 whole entry): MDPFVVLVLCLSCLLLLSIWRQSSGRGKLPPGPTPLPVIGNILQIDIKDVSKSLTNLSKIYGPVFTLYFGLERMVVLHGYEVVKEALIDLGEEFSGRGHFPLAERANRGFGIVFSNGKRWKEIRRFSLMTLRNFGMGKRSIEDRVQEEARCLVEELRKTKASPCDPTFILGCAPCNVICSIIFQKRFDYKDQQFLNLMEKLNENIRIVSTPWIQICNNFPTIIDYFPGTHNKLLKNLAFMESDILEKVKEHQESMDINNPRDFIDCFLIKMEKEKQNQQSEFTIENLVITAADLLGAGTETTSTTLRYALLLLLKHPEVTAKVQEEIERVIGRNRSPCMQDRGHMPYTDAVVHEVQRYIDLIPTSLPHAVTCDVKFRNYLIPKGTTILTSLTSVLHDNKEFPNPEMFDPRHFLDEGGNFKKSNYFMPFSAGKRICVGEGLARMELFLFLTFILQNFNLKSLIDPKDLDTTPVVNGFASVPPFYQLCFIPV
# Cytochrome P450 2C9, sequence (P11712 whole entry): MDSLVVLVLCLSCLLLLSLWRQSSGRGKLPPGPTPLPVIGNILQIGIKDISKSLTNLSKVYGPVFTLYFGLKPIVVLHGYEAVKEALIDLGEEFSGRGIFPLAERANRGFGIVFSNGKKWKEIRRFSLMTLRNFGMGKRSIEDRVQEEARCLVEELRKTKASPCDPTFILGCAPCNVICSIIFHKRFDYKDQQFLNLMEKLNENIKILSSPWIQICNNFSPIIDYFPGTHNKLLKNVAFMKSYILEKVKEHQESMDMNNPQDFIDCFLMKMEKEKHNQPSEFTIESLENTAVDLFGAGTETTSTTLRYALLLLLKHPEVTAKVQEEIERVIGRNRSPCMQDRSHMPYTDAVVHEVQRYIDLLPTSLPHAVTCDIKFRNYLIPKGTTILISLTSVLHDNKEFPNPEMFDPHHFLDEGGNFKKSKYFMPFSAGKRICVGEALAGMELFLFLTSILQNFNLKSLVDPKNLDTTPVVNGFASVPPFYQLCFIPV
Compound,Ki [1] [nM],IC50 [2] [nM],further results
Cc1cc(C(=O)O)nn1Cc1cc(Br)ccc1OCc1ccc(C(C)(C)C)cc1,> 2000,1230,–
Cc1cc(C(=O)O)nn1Cc1cc(F)ccc1OCc1ccc(Cl)cc1Cl,20.4,–,–
Cc1cc(C(=O)O)nn1Cc1cc(Br)ccc1OCc1ccc(F)cc1,11.7,7.41,–
COc1ccccc1COc1ccc(Br)cc1Cn1nc(C(=O)O)cc1C,69.2,–,–
O=C(O)c1nn(Cc2cc(Br)ccc2OCc2ccccc2)cc1CO,> 2000,676,–
Cc1cc(C(=O)O)nn1Cc1ccccc1OCc1ccc(Cl)cc1Cl,8.32,–,Ki [3]: > 2000 nM
CC(=O)Nc1cc(C(=O)O)nn1Cc1cc(Br)ccc1OCc1ccccc1,> 2000,–,–
O=C(O)c1cn(Cc2cc(Br)ccc2OCc2ccccc2)nn1,> 2000,–,–
Cc1cccc(COc2ccc(Br)cc2Cn2nc(C(=O)O)cc2C)c1,525,126,–
Cc1cc(C(=O)O)nn1Cc1cc(Br)ccc1OCc1ccc(Cl)c(C(F)(F)F)c1,> 2000,575,–
Cc1cc(C(=O)O)nn1Cc1cc(Br)ccc1OCc1cc(C(F)(F)F)cc(C(F)(F)F)c1,> 2000,5250,–
Cc1cc(C(=O)O)nn1Cc1cc(Br)ccc1OCc1cccc([N+](=O)[O-])c1,339,–,–
O=C(O)c1nn(Cc2cc(Br)ccc2OCc2ccccc2)cc1C(F)(F)F,> 2000,2570,–
Cc1cc(C(=O)O)nn1Cc1cc(Br)ccc1OCc1ccccc1Cl,28.8,3.16,–
Cc1cc(C(=O)O)nn1Cc1cc(Br)ccc1OCc1c(F)cccc1F,105,14.8,–
Cc1cc(C(=O)O)nn1Cc1cc(Cl)ccc1OCc1ccc(F)cc1F,1.12,–,Ki [3]: > 2000 nM
O=C(O)c1cncn1Cc1cc(Br)ccc1OCc1ccccc1,> 2000,–,–
O=C(O)c1nn(Cc2cc(Br)ccc2OCc2ccccc2)cc1F,692,123,–
Cc1cc(C(=O)O)nn1Cc1cc(F)ccc1OCc1ccc(F)cc1F,7.94,–,Ki [3]: > 2000 nM
O=C(O)c1ccnn1Cc1cc(Br)ccc1OCc1ccccc1,> 2000,–,–

Compound,Ki [1] [nM],IC50 [2] [nM],further results
Cc1cc(C(=O)O)nn1Cc1cc(Br)ccc1OCc1ccc(Cl)cc1,8.71,8.71,–
Cc1cc(C(=O)O)nn1Cc1cc(Br)ccc1OCc1ccc(C(F)(F)F)cc1,97.7,35.5,–
Cc1cn(Cc2cc(Br)ccc2OCc2ccccc2)nc1C(=O)O,1350,427,–
O=C(O)c1nn(Cc2cc(Br)ccc2OCc2ccccc2)cc1Cl,> 2000,–,–
O=C(O)c1nn(Cc2cc(Br)ccc2OCc2ccccc2)cc1Br,> 2000,457,–
O=C(O)c1cn(Cc2cc(Br)ccc2OCc2ccccc2)cn1,> 2000,–,–
Cc1cc(C(=O)O)nn1Cc1cc(Br)ccc1OCc1cccc(Cl)c1,427,115,–
Cc1cc(C(=O)O)nn1Cc1cc(Br)ccc1OCc1ccccc1,15.1,6.46,solubility [4]: 850 µg/mL; IC50 (Cytochrome P450 1A2): 21000 nM; IC50 (Cytochrome P450 2C9): > 100000 nM; IC50 (Cytochrome P450 2C19): > 100000 nM; IC50 (Cytochrome P450 2D6): > 100000 nM; IC50 (Cytochrome P450 3A4): > 100000 nM; CL (Liver microsomes [5]): < 0.5 mL/min/g; CL (Liver microsomes [6]): 0.6 mL/min/g; logD [7]: 1.15; Cmax [8]: 5.69 µM; Tmax [9]: 30 min; AUC (Rattus norvegicus [10]): 16.3 µM·h; AUC/dose (Rattus norvegicus [11]): 124 kg·min/L; ED50 (Rattus norvegicus [12]): 1.3 mg/kg
O=C(O)c1cnn(Cc2cc(Br)ccc2OCc2ccccc2)c1,> 2000,–,–
Cc1cc(C(=O)O)nn1Cc1cc(Cl)ccc1OCc1ccc(Cl)cc1Cl,0.55,–,Ki [3]: > 2000 nM
Cc1cc(C(=O)O)nn1Cc1cc(Br)ccc1OCc1ccc(F)cc1F,2.63,0.525,–
O=C(O)c1cc(-c2cccs2)n(Cc2cc(Br)ccc2OCc2ccccc2)n1,617,195,–
Cc1cc(C(=O)O)nn1Cc1cc(Br)ccc1OCc1cc(Cl)cc(Cl)c1,1120,–,–
O=C(O)c1cccc(-c2sccc2-c2cc(Cl)ccc2OCc2ccccc2)c1,1.26,3.55,–
Cc1cc(C(=O)O)nn1Cc1cc(Br)ccc1OCc1ccc(Cl)cc1Cl,0.49,0.132,–
Cc1cc(C(=O)O)nn1Cc1cc(Br)ccc1OCc1cccc(Br)c1,129,17.8,–
O=C(O)c1ccn(Cc2cc(Br)ccc2OCc2ccccc2)n1,55,9.77,–
CCCCc1cc(C(=O)O)nn1Cc1cc(Br)ccc1OCc1ccccc1,977,–,–
Cc1cc(C(=O)O)nn1Cc1cc(Br)ccc1OCc1cccc(C(F)(F)F)c1,1100,309,–
